Substrate in data set [1]: COc1cccc2c1C(=O)c1c(O)c3c(c(O)c1C2=O)C[C@@](O)(C(=O)CO)C[C@@H]3OC1CC(NC(=O)OCC2=C(C(=O)O)N3C(=O)[C@@H](NC(=O)CCCC(=O)O)[C@H]3SC2)C(O)C(C)O1
Kind of data set: The kinetic constant(Km) value as spectrophotometrically by using Bacillus cereus beta-lactamase (BCbL) enzyme as catalyst. The method in brief:
(§1)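 Spectrophotometric hydrolysis at 23 °C in PBS with 12.5 μg/mL BSA. EClbL was used at 0.1 μg/mL; BCbL and ECbL at 1.0 μg/mL. […] Initial velocities were linear over 1 min.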

Substrate in data set [2]: COc1cccc2c1C(=O)c1c(O)c3c(c(O)c1C2=O)C[C@@](O)(C(=O)CO)C[C@@H]3OC1CC(NC(=O)OCC2=C(C(=O)O)N3C(=O)[C@@H](NC(=O)CCCC(=O)O)[C@H]3SC2)C(O)C(C)O1
The experiment in a line: The kinetic constant(Km) value as spectrophotometrically by using Enterobacter cloacae P99 beta-lactamase (ECIbL) enzyme as catalyst. In short, it runs like this:
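Initial-velocity kinetics at 23 °C in PBS with 12.5 μg/mL bovine serum albumin. […] Hydrolysis followed by absorbance change at 230 nm or 260 nm, linear over 1 min. Km from direct linear plots, mean of at least three independent experiments.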

Substrate in data set [3]: COc1cccc2c1C(=O)c1c(O)c3c(c(O)c1C2=O)C[C@@](O)(C(=O)CO)C[C@@H]3OC1CC(NC(=O)OCC2=C(C(=O)O)N3C(=O)[C@@H](NC(=O)CCCC(=O)O)[C@H]3SC2)C(O)C(C)O1
The experiment in a line: The kinetic constant(Km) value as spectrophotometrically by using Escherichia coli TEM-1 beta-lactamase (ECbL) enzyme as catalyst. The method in brief:
as §1

These results are taken from ChEMBL document CHEMBL1128301, “Cephalosporin derivatives of doxorubicin as prodrugs for activation by monoclonal antibody-beta-lactamase conjugates” (J Med Chem, 1995).

B1: Metallo-beta-lactamase type 2 (Bacillus cereus), P14488 (protein)
chain: MKNTLLKLGVCVSLLGITPFVSTISSVQAERTVEHKVIKNETGTISISQLNKNVWVHTELGYFSGEAVPSNGLVLNTSKGLVLVDSSWDDKLTKELIEMVEKKFKKRVTDVIITHAHADRIGGMKTLKERGIKAHSTALTAELAKKNGYEEPLGDLQSVTNLKFGNMKVETFYPGKGHTEDNIVVWLPQYQILAGGCLVKSASSKDLGNVADAYVNEWSTSIENVLKRYGNINLVVPGHGEVGDRGLLLHTLDLLK
As usually defined, the Km is the substrate concentration at which the rate is half of its maximum. B1: in data set [1], the Km turned out to be 56 µM.

B2: Beta-lactamase (Enterobacter cloacae), P05364 (protein)
chain: MMRKSLCCALLLGISCSALATPVSEKQLAEVVANTITPLMKAQSVPGMAVAVIYQGKPHYYTFGKADIAANKPVTPQTLFELGSISKTFTGVLGGDAIARGEISLDDAVTRYWPQLTGKQWQGIRMLDLATYTAGGLPLQVPDEVTDNASLLRFYQNWQPQWKPGTTRLYANASIGLFGALAVKPSGMPYEQAMTTRVLKPLKLDHTWINVPKAEEAHYAWGYRDGKAVRVSPGMLDAQAYGVKTNVQDMANWVMANMAPENVADASLKQGIALAQSRYWRIGSMYQGLGWEMLNWPVEANTVVEGSDSKVALAPLPVAEVNPPAPPVKASWVHKTGSTGGFGSYVAFIPEKQIGIVMLANTSYPNPARVEAAYHILEALQ
As for B2, the Michaelis constant (Km) in data set [2] came to 83 µM.

B3: Beta-lactamase TEM (Escherichia coli), P62593 (protein)
chain: MSIQHFRVALIPFFAAFCLPVFAHPETLVKVKDAEDQLGARVGYIELDLNSGKILESFRPEERFPMMSTFKVLLCGAVLSRVDAGQEQLGRRIHYSQNDLVEYSPVTEKHLTDGMTVRELCSAAITMSDNTAANLLLTTIGGPKELTAFLHNMGDHVTRLDRWEPELNEAIPNDERDTTMPAAMATTLRKLLTGELLTLASRQQLIDWMEADKVAGPLLRSALPAGWFIADKSGAGERGSRGIIAALGPDGKPSRIVVIYTTGSQATMDERNRQIAEIGASLIKHW
For B3, in data set [3], the Km was determined as 73 µM.
